Compound activity (PubChem BioAssay)
SIRT5 inh: sirtuin-5 (human) deacylase inhibition. Q9NXA8. Purified SirT5, succinyl-peptide AMC, trypsin-coupled fluorescence. inhibition, % at 15 µM. 330,000 compounds, 1.1% hits. AID 652115; in the data active = inhibition above about 15%; inconclusive = no clear call, values can overlap the other calls
Target sequence (Q9NXA8 whole entry, looked up): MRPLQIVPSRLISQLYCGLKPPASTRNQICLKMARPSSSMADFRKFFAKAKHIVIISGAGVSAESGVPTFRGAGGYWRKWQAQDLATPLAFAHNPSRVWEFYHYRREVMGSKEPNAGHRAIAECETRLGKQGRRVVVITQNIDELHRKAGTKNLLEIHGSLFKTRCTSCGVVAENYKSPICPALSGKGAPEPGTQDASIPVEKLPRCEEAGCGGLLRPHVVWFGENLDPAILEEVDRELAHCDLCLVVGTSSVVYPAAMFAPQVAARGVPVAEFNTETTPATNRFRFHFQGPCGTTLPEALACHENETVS
FGF22 binding: shifts melting point of recombinant human FGF22; recombinant FGF22 thermal shift, SYPRO orange fluorescence; percent of sucrose octasulfate shift, DMSO zero; AID 651658; 340,000 compounds, 1.5% hits; activity (Tm shift, normalised), % at 9.99 µM;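 active = mean Tm shift, scaled 0 neutral to 100 positive control, at about 1.3% or above, every replicate too, limit read from the data; inconclusive = no clear call, values can overlap the other calls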
Target sequence (Q9HCT0 whole entry, looked up): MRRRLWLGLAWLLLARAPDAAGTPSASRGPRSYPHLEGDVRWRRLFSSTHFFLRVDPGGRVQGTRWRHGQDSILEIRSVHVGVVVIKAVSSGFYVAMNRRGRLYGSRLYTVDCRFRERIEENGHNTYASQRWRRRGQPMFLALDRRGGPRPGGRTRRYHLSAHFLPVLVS
XiGFP reactiv: reactivates the inactive X chromosome in mouse fibroblasts; XiGFP mouse fibroblasts, % GFP-positive cells imaging, 3 d; cells co-treated with 5-aza-dC sensitizer; scaled so ellipticine positive control = 100%; activation, % at 7.58 µM; 360,000 compounds, 0.055% hits; AID 743238;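 active = mean normalized replicate activation at least 10% and every replicate at or above 10%; inconclusive = only one of the two criteria met; inactive = mean below 10% and not all replicates reach 10%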;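 note: 0% = median of on-plate neutral control wells and 100% = ellipticine 6 µM median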
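Assay system: SV40-immortalized XiGFP fibroblast cells, line 68-5-11; buffer or medium: DMEM plus 5-aza-dC sensitizer; compound: one concentration, pinned; timing: compounds 3 days, fix/stain 15 min at room temperature; benchmarks: positive control ellipticine, 6 µM final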
DENV2 CPE rescue: protects cells from dengue virus 2 cytopathic effect | DENV2-infected cells, cytopathic effect rescue, plate reader | CPE inhibition, % at 9.99 µM | 350,000 compounds, 1.7% hits; in the data active = CPE inhibition above about 20%, passing the limit was not always enough; inconclusive = no clear call, values can overlap the other calls; tested in BHK-21 cells;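 note: 0% = median of neutral control wells and 100% = median of positive control wells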
ARNT-TACC3 inh: disrupts binding between human ARNT and TACC3. 390,000 compounds, 0.66% hits. inhibition, % at 9.99 µM. AlphaScreen His-ARNT PAS-B/GST-TACC3 binding, luminescence; TACC3 fragment carries E629A point mutation. Q9Y6A5;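 active = mean inhibition of replicates at least 50% and at least half of replicates each reaching 50%; inconclusive = half or more replicates reach 50% but mean below 50%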;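 note: 0% = complete ARNT plus TACC3 wells and 100% = ARNT alone without TACC3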
FN deposition inh: fibronectin deposition inhibition | AH1F fibroblasts, Alexa488-fibronectin deposition fluorescence, overnight | 350,000 compounds, 0.086% hits | inhibition, % at 12.6 µM | AID 743247;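 active = mean inhibition across replicates of 30% or more, regardless of how many single replicates reach that level; inconclusive = mean under 30% yet at least half of replicates reach 30%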;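 note: positive control wells lacked labelled fibronectin entirely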
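Assay system: AH1F fibroblasts / Quantity: 10000 cells per well / Medium: DMEM plus 2% serum, read in PBS / Reagent: labelled fibronectin 24 nM / Dosing: single dose, pinned / Times: 1 h cell attachment, overnight exposure to compound and label / Signal: fluorescence, ex 485 nm, em 525 nm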
* marks the source's active call; other numbers are inactive results; ? = inconclusive; nt = no result given; ! = not confirmed by another sample. Hits are enriched below; roughly 3.8% of the tested compounds scored in any of these assays.

SMILES | SIRT5 inh | FGF22 binding | XiGFP reactiv | DENV2 CPE rescue | ARNT-TACC3 inh | FN deposition inh
C[C@H](CO)N1C[C@H](C)[C@H](CN(C)C(=O)Nc2ccc3c(c2)OCO3)Oc2c(NS(=O)(=O)c3cccs3)cccc2C1=O | 2 | 0 | 0 | 3 | 4 | nt
O=C1CNC(=S)N1Cc1ccccc1 | -1 | 43* | 0 | -6 | -7 | -10
C=CCn1c(=O)c(C(C)=O)cn(N(C)c2ncc(C(F)(F)F)cc2Cl)c1=O | 5 | 43* | 0 | nt | -8 | 1
COc1ccc(C[C@@H]2CCc3cnnn3COC[C@@H](c3ccccc3)NC2=O)cc1 | 1 | 0 | 0 | -3 | nt | 6
CC(C)C#Cc1ccc([C@@H]2[C@@H](CO)N3C(=O)CN(C(=O)NC4CCCC4)C[C@H]23)cc1 | 11 | 0 | 0 | -4 | nt | -7
CCNC(=O)C[C@@H]1CC[C@H]2[C@@H](COC[C@H](O)CN2C(=O)CC)O1 | -2 | 0 | 0 | 48* | 12 | -11
C[C@@H]1CN([C@H](C)CO)C(=O)c2ccccc2-c2ccccc2CO[C@@H]1CN(C)Cc1ccc(C(F)(F)F)cc1 | 5 | 0 | 1 | 0 | nt | -6
Cc1cccc(S(=O)(=O)N2CCCCN3[C@@H](CO)[C@H](c4ccc(-c5ccccc5)cc4)[C@@H]3C2)c1 | 22* | 0 | nt | -1 | 32 | nt
C[C@@H]1CN([C@@H](C)CO)C(=O)c2cc(NC(=O)CCC(F)(F)F)ccc2O[C@H]1CN(C)S(=O)(=O)c1ccc(F)cc1 | 1 | 0 | 0 | -9 | -2 | 0
CC[C@H]1CC=CC[C@H](C)Oc2ccccc2C(=O)N(C)[C@H](C(C)C)C(=O)N1 (mixture of isomers) | nt | nt | 0 | nt | nt | -8
O=C(C[C@H]1CC[C@H]2[C@@H](COC[C@H](O)CN2C(=O)Nc2ccc(F)cc2)O1)NCCc1ccncc1 | 18* | 0 | 0 | 0 | 4 | 5
CO[C@@H]1CC[C@H]2CCN(C)C(=O)[C@H](C)CN(C)C(=O)c3cccc(C#N)c3OC[C@@H]1O2 | -1 | 0 | 0 | 0 | 3 | 8
C[C@H](CO)N1C[C@H](C)[C@@H](CN(C)S(=O)(=O)c2cccs2)Oc2ccc(NC(=O)CCC(F)(F)F)cc2C1=O | 25*! | -1 | 0 | -4 | -1 | -4
O=C(C1CCC1)N1CC[C@@H]2[C@H](CO)Nc3ccc(C4=CCCCC4)cc3[C@@H]21 | nt | nt | 0 | nt | nt | -16
Cc1ccc(S(=O)(=O)N(C)C[C@H]2OCCCC[C@@H](C)Oc3ccc(NC(=O)Nc4ccc(C(F)(F)F)cc4)cc3C(=O)N([C@@H](C)CO)C[C@H]2C)cc1 | 1 | 0 | 0 | 24* | 3 | -8
O=C(C[C@H]1CC[C@H]2[C@@H](COC[C@@H](O)CN2Cc2ccc3c(c2)OCO3)O1)Nc1ccc(-c2ccccc2)cc1 | nt | 0 | 0 | 1 | 3 | -15
O=C(c1ccccn1)N1C[C@@H]2[C@H](c3ccccc31)[C@@H](CO)N2C(=O)c1ccccn1 | nt | 1 | 0 | 69* | 2 | nt
COc1ccc(CN2C[C@@H](C)[C@@H](OC)CN(C)C(=O)c3cc(NC(=O)c4nc5ccccc5s4)ccc3OC[C@@H]2C)cc1 | nt | 0 | 0 | 1 | 13 | -4
O=C1O[C@H](c2ccccc2)[C@H](c2ccccc2)N2[C@H]1[C@@H](C(=O)Nc1nc3ccccc3s1)[C@]1(C(=O)Nc3ccc(C#CCCO)cc31)[C@H]2c1ccc(OCCO)cc1 | 7 | 0 | nt | 4 | 18 | nt
C[C@@H]1CN([C@H](C)CO)C(=O)c2cc(NC(=O)Nc3ccccc3)ccc2O[C@@H](C)CCCCO[C@@H]1CN(C)C(=O)C1CCCCC1 | 0 | -1 | nt | 71* | -11 | nt
CN(C)C(=O)c1cccc(-c2ccc3c(c2)[C@H]2[C@H](CCN2C(=O)c2cccnc2)[C@@H](CO)N3)c1 | nt | 0 | 0 | 31* | 11 | -1
C[C@H](CO)N1C[C@H](C)[C@H](CN(C)CC2CCCCC2)Oc2cc(C3=CCCC3)ccc2S1(=O)=O | 1 | 0 | 0 | 1 | 19 | nt
COC(=O)CN(n1cnnc1)S(=O)(=O)c1ccc(C)cc1 | nt | nt | nt | nt | -3 | nt
C/C(=N\OCc1ccc(C#N)cc1)c1ccccc1 | -17 | 44* | 0 | 0 | -34 | 2
CN(C[C@@H]1[C@H](c2ccccc2)[C@@H](CO)N1C(=O)C1CC1)C(=O)c1ccccn1 | nt | nt | 0 | ? | 1 | 11
SMILES | SIRT5 inh | FGF22 binding | XiGFP reactiv | DENV2 CPE rescue | ARNT-TACC3 inh | FN deposition inh
Cc1ccc(NC(=O)/C(=C\c2cccnc2)NC(=O)c2ccco2)cc1 | nt | nt | nt | nt | 0 | 2
COc1ccc(NC(=S)NNC(=O)c2ccc(S(=O)(=O)N3CCOCC3)cc2)cc1 | 1 | 1.4* | 0 | -3 | -2 | 3
CC1=C(C#N)c2nc(N)c(C#N)c(C)c2/C1=C\c1ccc(OCC(=O)O)c(Cl)c1 | 19* | 1 | 0 | 2 | 14 | 3
COC(=O)CSc1ncnc2c1cnn2Cc1ccccc1 | nt | nt | nt | nt | -11 | nt
CNC[C@H]1Oc2c(cccc2N(C)C)C(=O)N([C@@H](C)CO)C[C@H]1C | -1 | 0 | 0 | -3 | -3 | -5
Cc1cc(NC(=O)CSc2nnc(-c3ccco3)o2)no1 | 0 | nt | nt | nt | 59* | nt
O=S1(=O)N[C@@H](Cc2ccccc2)COc2cccc(N3CCCC3)c21 | 23* | 0 | 0 | ? | nt | -9
CCOC(=O)c1c(N)sc(C(=O)N2CCCCC2)c1C | nt | nt | nt | nt | 47* | nt
C[C@H](CO)N1C[C@H](C)[C@@H](CN(C)C(=O)Nc2cccc3ccccc23)OCCCC[C@H](C)Oc2ccc(NS(=O)(=O)c3ccc(F)cc3)cc2C1=O | 13 | nt | 0 | 39* | -5 | 3
CO[C@@H]1CN(C)C(=O)c2ccc(NC(=O)NC3CCCCC3)cc2OC[C@@H](C)N(CC2CCOCC2)C[C@H]1C | 1 | 0 | 0 | -1 | 2 | -5
CC(C)NC(=O)Nc1ccc2c(c1)C(=O)N([C@@H](C)CO)C[C@@H](C)[C@H](CN(C)Cc1ccc(C(=O)O)cc1)OCCCC[C@H](C)O2 | 0 | 1.6* | 0 | 5 | 1 | -11
C[C@H](CO)N1C[C@H](C)[C@@H](CN(C)Cc2ccc3c(c2)OCO3)Oc2ccc(NC(=O)CCN3CCOCC3)cc2C1=O | -3 | 0 | -1 | -6 | 7 | 2
COc1ccc(NC(=O)N[C@@H]2CC[C@@H](CCNC(=O)c3cc(Cl)cc(Cl)c3)O[C@@H]2CO)cc1 | -1 | 0 | 0 | 6 | -1 | nt
CN(C)CCCNC(=O)C[C@H]1C=C[C@H](NC(=O)c2ccccc2F)[C@@H](CO)O1 | 5 | 0 | 0 | 4 | 6 | -5
C[C@H]1CCCCO[C@@H](CN(C)S(=O)(=O)c2ccc(Cl)cc2)[C@@H](C)CN([C@@H](C)CO)C(=O)c2cc(NS(=O)(=O)c3ccccc3)ccc2O1 | 3 | 0 | 0 | 0 | nt | -9
CO[C@H]1CN(C)C(=O)c2ccc(NS(=O)(=O)CC(F)(F)F)cc2OC[C@H](C)N(Cc2cccnc2)C[C@@H]1C | 14 | 0 | 0 | 12 | -10 | 0
O=C(c1cccs1)N1CCN(Cc2cccc([N+](=O)[O-])c2)CC1 | -3 | 0 | 0 | -6 | -3 | 8
C=CCNC(=O)[C@H]1[C@@H]2C(=O)O[C@@H](c3ccccc3)[C@@H](c3ccccc3)N2[C@@H](c2ccccc2OCCO)[C@]12C(=O)N(C(=O)OCCOC)c1ccccc12 | 13 | 0 | nt | -3 | -12 | nt
